Screening results deposited in PubChem BioAssay by Broad Institute.
rRNA inh HTS: inhibits bacterial ribosomal RNA function over humanized ribosomes | hit rate 1.6% among 350,000 | AID 720706 | GFP signal change (wild-type ribosome), % (test concentration not listed) | E. coli WT GFP vs humanized-ribosome RFP mutants, fluorescence, 24 h; stronger effect = lower value; DMSO median 0, no signal -100;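 active = significant combined selectivity score with lowered wild-type GFP, culture density cut under 30%, mutant RFP and density less affected; inactive = any of these conditions unmet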
Statin myotox sup: suppression of simvastatin myotoxicity; C2C12 myotubes + simvastatin, ATP luminescence, 48 h; scaled: DMSO 0, geranylgeraniol control 100; hit rate 0.78% among 330,000; rescue of ATP level, % at 7.49 µM;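 active = mean ATP rescue above about 67%, or every replicate alone reaching that limit, limit read from the data, passing the limit was not always enough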;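 note: myotubes were challenged with 10 µM simvastatin during compound exposure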
E-selectin induc: E-selectin induction on HUVECs | P16581 | HUVEC E-selectin immunofluorescence imaging; normalized: neutral wells 0, TNF-alpha wells 100 | activation, % at 7.58 µM | hit rate 0.37% among 260,000 | AID 686992;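 active = mean E-selectin-positive cell signal at least 10% of the positive control, reached in at least 60% of replicates, without over 20% cell loss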
Target sequence (P16581 whole entry, looked up): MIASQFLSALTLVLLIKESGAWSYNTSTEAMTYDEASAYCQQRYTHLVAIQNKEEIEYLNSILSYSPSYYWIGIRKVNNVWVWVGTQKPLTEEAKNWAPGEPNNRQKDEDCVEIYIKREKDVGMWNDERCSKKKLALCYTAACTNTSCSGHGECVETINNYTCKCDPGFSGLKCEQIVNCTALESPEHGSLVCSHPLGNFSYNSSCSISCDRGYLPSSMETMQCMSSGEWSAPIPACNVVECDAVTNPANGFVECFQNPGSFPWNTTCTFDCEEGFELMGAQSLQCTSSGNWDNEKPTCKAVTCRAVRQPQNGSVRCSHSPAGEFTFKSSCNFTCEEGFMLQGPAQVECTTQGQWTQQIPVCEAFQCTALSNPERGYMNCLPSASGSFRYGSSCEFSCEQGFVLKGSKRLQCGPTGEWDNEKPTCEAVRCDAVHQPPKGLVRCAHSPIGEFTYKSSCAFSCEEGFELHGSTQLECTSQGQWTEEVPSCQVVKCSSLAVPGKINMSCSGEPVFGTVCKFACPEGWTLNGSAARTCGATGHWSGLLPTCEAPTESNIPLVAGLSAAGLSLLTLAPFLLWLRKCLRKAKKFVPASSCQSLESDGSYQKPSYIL
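System: HUVEC / Compound: single concentration / Signal: immunofluorescence imaging / Read-out: percent E-selectin-positive cells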
FN deposition inh: fibronectin deposition inhibition; AH1F fibroblasts, Alexa488-fibronectin deposition fluorescence, overnight; inhibition, % at 12.6 µM; hit rate 0.086% among 350,000; AID 743247;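 active = mean inhibition across replicates of 30% or more, regardless of how many single replicates reach that level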
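Assay system: AH1F fibroblasts / Quantity: 10000 cells per well / Medium: DMEM plus 2% serum, read in PBS / Reagent: labelled fibronectin 24 nM / Dosing: single dose, pinned / Times: 1 h cell attachment, overnight exposure to compound and label / Signal: fluorescence, ex 485 nm, em 525 nm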
SIRT5 block: inhibitors of human sirtuin-5 desuccinylase. AID 652115. hit rate 1.1% among 330,000. Purified SirT5, succinyl-peptide AMC, trypsin-coupled fluorescence. inhibition, % at 15 µM; in the data active = inhibition above about 15%
FGF22 binding: binders of recombinant human FGF22 by thermal shift. Q9HCT0. SYPRO orange fluorescence; percent of sucrose octasulfate shift, DMSO zero. activity (Tm shift, normalised), % at 9.99 µM. hit rate 1.5% among 340,000. AID 651658;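 active = mean Tm shift, scaled 0 neutral to 100 positive control, at about 1.3% or above, every replicate too, limit read from the data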
A number is an active result. This is a sample that favours compounds with a hit; in the whole collection about 4% have one here.

How did CN(CCOCCOc1ccc(Cl)cc1Br)Cc1ccccc1 do in these assays?
rRNA inh HTS: -36.6; E-selectin induc: inactive; FN deposition inh: inactive; SIRT5 block: inactive; FGF22 binding: inactive

How did O=C(Cc1ccccn1)NCC[C@@H]1CC[C@@H](NC(=O)Nc2ccc(Cl)cc2)[C@H](CO)O1 do in these assays?
rRNA inh HTS: inactive; Statin myotox sup: inactive; E-selectin induc: inactive; SIRT5 block: inactive; FGF22 binding: inactive

How did CC1C(=O)CC(c2ccccc2)N(C)C1c1ccccc1 (configuration not stated) do in these assays?
rRNA inh HTS: inactive; Statin myotox sup: inactive; E-selectin induc: inactive; FN deposition inh: inactive; FGF22 binding: inactive

Results for Cc1c(NC(=O)c2ccc(C(=O)Nc3c(C)n(C)n(-c4ccccc4)c3=O)cc2)c(=O)n(-c2ccccc2)n1C ?
rRNA inh HTS: inactive; Statin myotox sup: inactive; E-selectin induc: inactive; FN deposition inh: inactive; SIRT5 block: inactive; FGF22 binding: inactive

Results for O=S(=O)(N[C@@H]1CC[C@H](CCn2cc(-c3cccnc3)nn2)O[C@H]1CO)c1ccccc1 ?
rRNA inh HTS: inactive; Statin myotox sup: inactive; E-selectin induc: inactive; SIRT5 block: inactive; FGF22 binding: inactive

What do the screens show for `Cc1cc(C)c(-n2c(SCc3nc4ccccc4s3)n[nH]c2=O)c(C)c1`?
rRNA inh HTS: -24; FN deposition inh: inactive; SIRT5 block: inactive; FGF22 binding: inactive

How did CN(C)C(=O)C[C@@H]1CC[C@@H]2[C@H](COC[C@@H](O)CN2CC2CCCC2)O1 do in these assays?
rRNA inh HTS: inactive; Statin myotox sup: inactive; E-selectin induc: inactive; FN deposition inh: inactive; SIRT5 block: inactive; FGF22 binding: inactive

What do the screens show for `Cc1ccc(-c2nnc(N3CCN(C(=O)CN4CCOCC4)CC3)c3ccccc23)cc1`?
Statin myotox sup: inactive; FN deposition inh: inactive

What do the screens show for `O=S(=O)(/N=C(/NC(=S)Nc1ccccc1)c1ccccc1)c1ccc(Cl)cc1`?
rRNA inh HTS: inactive; Statin myotox sup: inactive; FN deposition inh: inactive; SIRT5 block: inactive; FGF22 binding: inactive

Results for Nc1nc(SCc2ccc(Cl)c(Cl)c2)n[nH]1 ?
rRNA inh HTS: -37; Statin myotox sup: inactive; E-selectin induc: inactive; FN deposition inh: inactive; SIRT5 block: inactive; FGF22 binding: inactive

How did CC1CC(C)CN(C(=O)/C=C/c2ccc([N+](=O)[O-])s2)C1 (configuration not stated) do in these assays?
rRNA inh HTS: -29; SIRT5 block: inactive; FGF22 binding: inactive

How did Cc1ccc(S(=O)(=O)Nc2cccc3c2O[C@@H](CN(C)S(C)(=O)=O)[C@@H](C)CN([C@@H](C)CO)C3=O)cc1 do in these assays?
rRNA inh HTS: inactive; Statin myotox sup: inactive; E-selectin induc: inactive; SIRT5 block: inactive; FGF22 binding: inactive

What do the screens show for `O=C(c1ccco1)N1CCN(Cc2cccc([N+](=O)[O-])c2)CC1`?
rRNA inh HTS: inactive; FN deposition inh: inactive; SIRT5 block: inactive; FGF22 binding: 44

How did C[C@@H]1CN([C@H](C)CO)C(=O)c2cccc(NS(=O)(=O)c3cccs3)c2O[C@@H]1CN(C)Cc1ccc(Oc2ccccc2)cc1 do in these assays?
rRNA inh HTS: inactive; Statin myotox sup: 79; E-selectin induc: inactive; FN deposition inh: inactive; SIRT5 block: inactive; FGF22 binding: inactive

How did CC1CCCC(C)N1C(=O)COC(=O)CCC(=O)c1ccc(F)cc1 (configuration not stated) do in these assays?
rRNA inh HTS: inactive; Statin myotox sup: inactive; E-selectin induc: inactive; FN deposition inh: inactive; SIRT5 block: inactive; FGF22 binding: inactive

Results for O=C(Nc1ccc(OCCO)cc1)c1csc([C@@H]2O[C@H](CO)[C@H](O)[C@H](O)[C@H]2O)n1 ?
rRNA inh HTS: inactive; Statin myotox sup: inactive; E-selectin induc: inactive; FN deposition inh: inactive; FGF22 binding: inactive

Results for CCC(Sc1nc2ncnc(N)c2[nH]1)C(=O)O (configuration not stated) ?
rRNA inh HTS: inactive; Statin myotox sup: inactive; E-selectin induc: inactive; FN deposition inh: inactive; SIRT5 block: 17; FGF22 binding: inactive

Results for O=C(O)CCC(=O)N1CCCC1 ?
FN deposition inh: inactive; SIRT5 block: inactive; FGF22 binding: 42.9
